In assay [1] the target is T1, Toll-like receptor 4 (Mus musculus) (UniProt Q9QUK6).
T1 sequence (whole entry): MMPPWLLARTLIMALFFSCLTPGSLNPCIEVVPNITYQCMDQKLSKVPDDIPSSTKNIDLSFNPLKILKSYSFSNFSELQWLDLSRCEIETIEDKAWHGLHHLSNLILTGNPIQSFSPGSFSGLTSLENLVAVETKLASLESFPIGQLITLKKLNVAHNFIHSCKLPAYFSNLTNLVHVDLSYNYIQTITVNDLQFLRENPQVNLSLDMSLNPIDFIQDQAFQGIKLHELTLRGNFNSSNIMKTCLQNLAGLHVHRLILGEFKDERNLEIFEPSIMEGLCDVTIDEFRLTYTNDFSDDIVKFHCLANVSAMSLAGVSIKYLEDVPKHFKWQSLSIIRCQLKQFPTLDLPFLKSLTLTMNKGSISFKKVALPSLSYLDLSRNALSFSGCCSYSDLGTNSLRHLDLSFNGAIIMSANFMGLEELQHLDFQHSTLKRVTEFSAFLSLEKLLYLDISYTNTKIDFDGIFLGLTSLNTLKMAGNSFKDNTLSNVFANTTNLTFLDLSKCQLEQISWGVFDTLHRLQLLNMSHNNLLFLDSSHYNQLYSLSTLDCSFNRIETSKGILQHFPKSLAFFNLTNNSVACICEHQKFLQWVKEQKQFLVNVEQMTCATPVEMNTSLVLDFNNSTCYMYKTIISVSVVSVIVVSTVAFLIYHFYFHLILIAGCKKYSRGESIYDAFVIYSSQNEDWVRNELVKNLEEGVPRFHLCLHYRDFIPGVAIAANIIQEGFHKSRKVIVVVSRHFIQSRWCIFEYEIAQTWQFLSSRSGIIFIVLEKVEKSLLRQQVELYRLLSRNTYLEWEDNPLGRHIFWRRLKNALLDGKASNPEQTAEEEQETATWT
Nature of the assay: Inhibition of TLR4 in BALB/c mouse BMDM assessed as downregulation of LPS-stimulated IL-6 level at 5 ug/ml preincubated for 18 hrs followed by LPS challenge measured after 24 hrs by ELISA relative to control. Put shortly:
(§1)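 BALB/c male bone marrow macrophages were differentiated 7 days with L929 supernatant (≥99% CD11b+/F4/80+). Cells were plated at 2 × 10^5/well in triplicate, rested overnight, and given compounds at 5 μg/mL for 18 h. They were then stimulated with 100 ng/mL S. minnesota LPS, 10 ng/mL Pam3CSK4 (BLP) or 0.01 μM CpG for 24 h. Supernatant IL-12p40 and IL-6 were measured by ELISA (sensitivity 16 pg/mL).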
(In an ELISA, binding on a coated surface is turned into a signal by an enzyme label.)

Assay [2] addresses T2, Toll-like receptor 9 (Mus musculus) (UniProt Q9EQU3).
T2 sequence (whole entry): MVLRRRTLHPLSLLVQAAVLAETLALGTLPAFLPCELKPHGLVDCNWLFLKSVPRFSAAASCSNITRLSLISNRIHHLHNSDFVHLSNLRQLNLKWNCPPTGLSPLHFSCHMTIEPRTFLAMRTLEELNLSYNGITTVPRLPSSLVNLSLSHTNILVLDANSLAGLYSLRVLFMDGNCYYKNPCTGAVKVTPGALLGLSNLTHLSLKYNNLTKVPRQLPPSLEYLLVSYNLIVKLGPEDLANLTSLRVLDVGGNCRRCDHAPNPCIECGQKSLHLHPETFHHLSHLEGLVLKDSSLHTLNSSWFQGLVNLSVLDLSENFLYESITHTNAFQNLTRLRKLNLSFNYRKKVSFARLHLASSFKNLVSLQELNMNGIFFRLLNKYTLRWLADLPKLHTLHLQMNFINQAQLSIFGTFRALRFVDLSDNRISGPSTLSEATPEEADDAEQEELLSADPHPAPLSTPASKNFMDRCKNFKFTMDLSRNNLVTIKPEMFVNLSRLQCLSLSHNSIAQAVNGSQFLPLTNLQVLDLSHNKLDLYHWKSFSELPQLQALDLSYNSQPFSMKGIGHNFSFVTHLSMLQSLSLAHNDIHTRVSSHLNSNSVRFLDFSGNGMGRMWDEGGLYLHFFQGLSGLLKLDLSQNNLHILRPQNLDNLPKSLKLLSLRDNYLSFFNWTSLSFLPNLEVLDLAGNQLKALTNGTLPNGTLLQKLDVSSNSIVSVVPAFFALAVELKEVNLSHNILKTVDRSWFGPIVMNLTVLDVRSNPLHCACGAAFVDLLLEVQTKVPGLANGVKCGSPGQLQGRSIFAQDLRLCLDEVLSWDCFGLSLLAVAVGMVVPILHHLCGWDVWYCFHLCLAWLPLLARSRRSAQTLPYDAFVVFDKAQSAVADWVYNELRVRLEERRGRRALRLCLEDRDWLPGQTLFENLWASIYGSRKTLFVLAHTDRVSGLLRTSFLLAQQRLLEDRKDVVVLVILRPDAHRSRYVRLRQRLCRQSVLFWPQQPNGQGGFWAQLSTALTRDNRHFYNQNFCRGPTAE
Briefly: Inhibition of TLR9 in BALB/c mouse BMDM assessed as downregulation of CpG-stimulated IL-6 level at 5 ug/ml preincubated for 18 hrs followed by CpG challenge measured after 24 hrs by ELISA relative to control. Put shortly:
as §1

Assay [3] has as its target T3, TLR2/TLR6 (Mus musculus) (UniProt Q9QUN7+Q9EPW9). Briefly: Inhibition of TLR2/6 in BALB/c mouse BMDM assessed as downregulation of BLP-stimulated IL-6 level at 5 ug/ml preincubated for 18 hrs followed by BLP challenge measured after 24 hrs by ELISA relative to control. In kind it is protein-complex assay. The procedure, abridged:
as §1

Assay [4] has as its target T3, TLR2/TLR6 (Mus musculus). Briefly: Inhibition of TLR2/6 in BALB/c mouse BMDM assessed as downregulation of BLP-stimulated IL-12p40 level at 5 ug/ml preincubated for 18 hrs followed by BLP challenge measured after 24 hrs by ELISA relative to control. In kind it is protein-complex assay. The procedure, abridged:
as §1

The target in assay [5] is T1, Toll-like receptor 4 (Mus musculus). Nature of the assay: Inhibition of TLR4 in BALB/c mouse BMDM assessed as downregulation of LPS-stimulated IL-12p40 level at 5 ug/ml preincubated for 18 hrs followed by LPS challenge measured after 24 hrs by ELISA relative to control. Put shortly:
as §1

The target in assay [6] is T2, Toll-like receptor 9 (Mus musculus). Nature of the assay: Inhibition of TLR9 in BALB/c mouse BMDM assessed as downregulation of CpG-stimulated IL-12p40 level at 5 ug/ml preincubated for 18 hrs followed by CpG challenge measured after 24 hrs by ELISA relative to control. Put shortly:
as §1

The source made the active and inactive calls. No rule for the calls is given here.

For `O=S(=O)(Cc1ccc(Br)cc1)NCCN1CCCC1`, the inhibition entry (in assay [1]; in assay [2]; at TLR2/TLR6 (Mus musculus) [3]; on TLR2/TLR6 (Mus musculus) [4]; in assay [5]; in assay [6]) was “inactive” throughout.

Take `CN(C)CCCNS(=O)(=O)Cc1ccc(Br)cc1`: the inhibition result (in assay [1]; in assay [2]; at TLR2/TLR6 (Mus musculus) [3]; on TLR2/TLR6 (Mus musculus) [4]; in assay [5]; in assay [6]) was “inactive” each time.

In the case of `O=S(=O)(CCN1CCOCC1)c1ccccc1`, the inhibition result (in assay [1]; in assay [2]; on TLR2/TLR6 (Mus musculus) [3]; in assay [5]; in assay [6]) was “inactive” each time. Moreover, the inhibition result on TLR2/TLR6 (Mus musculus) [4] was “Active”.

As to `CN(C)CCOP(=O)(O)Cc1ccc([N+](=O)[O-])cc1`, the inhibition entry (in assay [1]; in assay [2]; on TLR2/TLR6 (Mus musculus) [3]; at TLR2/TLR6 (Mus musculus) [4]; in assay [5]; in assay [6]) was “inactive” in each case.

On to `Cc1ccc(CS(=O)(=O)CCC[N+](C)(C)C)cc1`, for which the inhibition result (in assay [1]; in assay [2]; on TLR2/TLR6 (Mus musculus) [3]; at TLR2/TLR6 (Mus musculus) [4]; in assay [5]; in assay [6]) was “inactive” each time.

With `O=S(=O)(Cc1ccc(Br)cc1)NCCN1CCOCC1`, the inhibition entry (in assay [1]; in assay [2]; at TLR2/TLR6 (Mus musculus) [3]; on TLR2/TLR6 (Mus musculus) [4]; in assay [5]; in assay [6]) was “inactive” each time.

In the case of `COc1cccc(C(=O)NCCCN(C)C)c1`, the inhibition entry (in assay [1]; on TLR2/TLR6 (Mus musculus) [3]; on TLR2/TLR6 (Mus musculus) [4]; in assay [6]) was “inactive” in each case. In addition, the inhibition entry in assay [2] and in assay [5] was “Active” each time.

As to `Cc1ccc(CS(=O)(=O)CCCN2CCCC2)cc1`, the inhibition result (in assay [1]; in assay [2]; at TLR2/TLR6 (Mus musculus) [3]; at TLR2/TLR6 (Mus musculus) [4]; in assay [5]; in assay [6]) was “inactive” throughout.

For `CN(C)CCN(C)CCS(=O)(=O)Nc1ccccc1`, the inhibition entry (in assay [1]; in assay [2]; at TLR2/TLR6 (Mus musculus) [3]; on TLR2/TLR6 (Mus musculus) [4]; in assay [6]) was “inactive” throughout. Moreover, in assay [5], the inhibition entry was “Active”.

As to `CN(C)CCOP(=O)(O)Cc1ccc(Br)cc1`, the inhibition result (in assay [1]; in assay [2]; on TLR2/TLR6 (Mus musculus) [3]; at TLR2/TLR6 (Mus musculus) [4]; in assay [5]; in assay [6]) was “inactive” throughout.

Consider `O=S(=O)(CCNCCCO)c1ccccc1`, for which the inhibition entry (in assay [1]; in assay [2]; on TLR2/TLR6 (Mus musculus) [3]; in assay [5]; in assay [6]) was “inactive” each time. In addition, at TLR2/TLR6 (Mus musculus) [4], the inhibition entry was “Active”.

Turning to `O=S(=O)(CCN1CCCC1)Cc1ccc(F)cc1`, the inhibition entry (in assay [1]; in assay [2]; at TLR2/TLR6 (Mus musculus) [3]; in assay [5]; in assay [6]) was “inactive” throughout. Besides, the inhibition result on TLR2/TLR6 (Mus musculus) [4] was “Active”.

On to `CN(C)CCN(C)CCS(=O)(=O)c1ccccc1`, for which the inhibition result (in assay [1]; in assay [2]; at TLR2/TLR6 (Mus musculus) [3]; at TLR2/TLR6 (Mus musculus) [4]; in assay [5]; in assay [6]) was “inactive” each time.

For `O=S(=O)(CCN1CCCC1)NCc1ccccc1`, the inhibition result (in assay [1]; in assay [2]; at TLR2/TLR6 (Mus musculus) [3]; at TLR2/TLR6 (Mus musculus) [4]; in assay [5]; in assay [6]) was “inactive” in each case.

Consider `CN(C)CCCOP(=O)(O)Oc1ccc(NC(=O)OC(C)(C)C)cc1`, for which the inhibition result (in assay [1]; in assay [2]; at TLR2/TLR6 (Mus musculus) [3]; on TLR2/TLR6 (Mus musculus) [4]; in assay [5]; in assay [6]) was “inactive” in each case.

For `O=S(=O)(CCN1CCCC1)Nc1ccccc1`, the inhibition result (in assay [1]; in assay [2]; at TLR2/TLR6 (Mus musculus) [3]; at TLR2/TLR6 (Mus musculus) [4]) was “inactive” each time. For the same compound, the inhibition result in assay [5] and in assay [6] was “Active” each time.

For the compound `C[N+]1(CCCS(=O)(=O)Cc2ccc(Br)cc2)CCCC1`, the inhibition entry (in assay [1]; in assay [2]; at TLR2/TLR6 (Mus musculus) [3]; at TLR2/TLR6 (Mus musculus) [4]; in assay [5]; in assay [6]) was “inactive” throughout.

On to `O=S(=O)(CCN1CCOCC1)NCc1ccc(Br)cc1`, for which the inhibition entry (in assay [1]; in assay [2]; at TLR2/TLR6 (Mus musculus) [3]; at TLR2/TLR6 (Mus musculus) [4]; in assay [5]; in assay [6]) was “inactive” each time.

The values above are taken from ChEMBL document CHEMBL3108700, “Designing anti-inflammatory drugs from parasitic worms: a synthetic small molecule analogue of the Acanthocheilonema viteae product ES-62 prevents development of collagen-induced arthritis” (J Med Chem, 2013).
